The nature of assay [1]: Antagonist activity at AMPA receptor in rat […] granule cells assessed as inhibition of kainate-induced calcium uptake after 30 mins. The following applies: 0.5 h. The assay is classed as functional, cell-based. The procedure, abridged: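 Primary rat cerebellar granule neurons, preincubated 30 min with compounds in BSS (pH 7.3), then exposed at room temperature to 100 µM kainate in BSS with 10 µM glycine, 0.5 mM dithiothreitol and 45Ca2+ for 10 min. Washed with ice-cold BSS containing 5 mM EGTA, lysed in 0.6% Triton X-100, radioactivity counted. IC50 representative of three experiments.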

The nature of assay [2]: Displacement of [3H]CP-526427 from AMPA receptor in Sprague-Dawley rat fore brain by radioligand binding assay. The procedure, abridged:
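Adult male Sprague-Dawley forebrain membranes at 0.5 mg protein/mL in 50 mM Tris·HCl pH 7.4. Compounds at various concentrations with 3 nM [3H]CP-526,427, 20 min at 30 °C. Filtration onto glass fiber filters, scintillation counting. Nonspecific binding taken with 10 µM unlabeled CP-526,427 or CP-465,022. Positive control was CP-465,022.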
On the technique in general: Loss of bound radioactivity is the signal in a displacement assay; it reports binding, not function.

The subject of a further assay is Neuron. Put plainly: Inhibition of kainate-induced C57BL/6N mouse hippocampal neurons excitotoxicity after 48 hrs by MTT assay. Type of assay: functional, tissue-based. The following applies: Hippocampus. Put shortly:
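E13 C57BL/6N mouse hippocampal cultures were given 30 µM kainate with the test compound at graded concentrations, in medium without glutamate. Exposure was 48 h at 37 °C. Viability was measured by MTT conversion (absorbance 570 nm), relative to untreated cells. IC50 values are representative of three independent experiments.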

Assay [3] is described as follows: Excitotoxicity against C57BL/6N mouse hippocampal neurons after 48 hrs by MTT assay. Type of assay: tissue-based. The following applies: Neuron, Hippocampus. The procedure, abridged: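 Primary hippocampal cultures from E13 C57BL/6N mouse embryos were grown on poly-L-lysine in Neurobasal/B27/BDNF medium. At 7 DIV they were exposed to kainate (5–500 µM) for 48 h at 37 °C, 5% CO2. Viability was read by MTT (4 h, absorbance 570 nm) as % of untreated cells. Five–six experiments, each in duplicate.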
For orientation: Tetrazolium assays rely on reduction of a dye to a coloured formazan, in cell work by metabolically active cells.

What is called IC50 is the concentration that gives 50% inhibition. On to `CCC1C(=O)NN=C(c2ccc(N)c(C)c2)c2cc3c(cc21)OCO3` (stereo not drawn), for which the results for the IC50 in assay [1] and in assay [2] were 4.34 µM and 15.6 µM, respectively.

As to `CC(=O)N1N=C(c2ccc(N)cc2)c2cc3c(cc2C[C@H]1C)OCO3`, the Activity result in the assay on Neuron was “Dose-dependent effect”.

As for `Nc1ccc(C2=NNC(=O)Cc3cc4c(cc32)OCCO4)cc1Cl`, the concentration for half-maximal inhibition (IC50) in assay [1] worked out at 2 µM; in assay [2], 2.05 µM.

In general, EC50 refers to the concentration giving half of the maximal effect. Higher therefore signals weaker potency. `C=C(C)[C@H]1CN[C@H](C(=O)O)[C@H]1CC(=O)O` [KAINIC ACID]: the EC50 in assay [3] came out at 17.3 µM.

For the compound `Cc1cc(C2=NNC(=O)Cc3cc4c(cc32)OCCO4)cc(C)c1N`, the IC50 in assay [1] and in assay [2] was greater than 100 µM throughout.

With `CC1=NN=C(c2ccc(N)cc2)c2cc3c(cc2C1)OCO3` [GYKI-52466], the half-inhibitory concentration (IC50) in assay [1] was found to be 22 µM; in the assay on Neuron, 10.8 µM; in assay [2], 12.6 µM.

`CNC(=O)N1N=C(c2ccc(N)cc2)c2cc3c(cc2C[C@H]1C)OCO3`: the Activity entry with Neuron is “Dose-dependent effect”.

As for `CNC(=O)N1N=C(c2ccc(N)cc2)c2cc3c(cc2CC1=O)OCO3`, the concentration for half-maximal inhibition (IC50) in assay [1] was found to be 11 µM; in assay [2], 12 µM.

On to `Nc1ccc(C2=NNC(=O)Cc3cc4c(cc32)OCO4)cc1`, for which the IC50 in assay [1] was 12 µM; in assay [2] it was 32 µM.

Regarding `CC1C(=O)NN=C(c2ccc(N)cc2)c2cc3c(cc21)OCO3` (stereo not drawn), the IC50 in assay [1] was 12 µM; in assay [2], 12.9 µM.

As for `CC1C(=O)NN=C(c2ccc(N)cc2)c2cc3c(cc21)OCCO3` (stereo not drawn), the IC50 in assay [2] stood at 6.96 µM.

Consider `Cc1cc(C2=NNC(=O)C(C)c3cc4c(cc32)OCO4)ccc1N` (stereo not drawn), for which the IC50 is 18.8 µM in assay [1] and 9.62 µM in assay [2].

For the compound `COc1cc(C2=NNC(=O)Cc3cc4c(cc32)OCO4)ccc1N`, the IC50 in assay [1] is 31 µM; in assay [2], greater than 100 µM.

For the compound `CC1C(=O)NN=C(c2ccc(N)c(Cl)c2)c2cc3c(cc21)OCCO3` (stereo not drawn), the IC50 in assay [1] was 18 µM; in assay [2], 21.6 µM.

Take `Cc1cc(C2=NNC(=O)C(C)c3cc4c(cc32)OCCO4)ccc1N` (stereo not drawn): the values for the 50% inhibitory concentration (IC50) in assay [1] and in assay [2] were 1.23 µM and 4.5 µM, respectively.

As for `CC1C(=O)NN=C(c2ccc(N)c(Cl)c2)c2cc3c(cc21)OCO3` (stereo not drawn), the values for the IC50 in assay [1] and in assay [2] were 7 µM and 11.4 µM, respectively.

`Cc1cc(C2=NNC(=O)Cc3cc4c(cc32)OCO4)ccc1N`: the figures for the half-inhibitory concentration (IC50) in assay [1] and in assay [2] were 2.5 µM and 6.3 µM, respectively.

For `Cc1cc(C2=NNC(=O)Cc3cc4c(cc32)OCO4)cc(C)c1N`, the 50% inhibitory concentration (IC50) in assay [1] and in assay [2] was greater than 100 µM in each case.

`Cc1cc(C2=NNC(=O)Cc3cc4c(cc32)OCCO4)ccc1N`: the concentration for half-maximal inhibition (IC50) in assay [1] worked out at 6.4 µM; in the assay with Neuron, 1.6 µM; in assay [2], 1.84 µM.

On to `CCC1C(=O)NN=C(c2ccc(N)cc2)c2cc3c(cc21)OCO3` (stereo not drawn), for which the values for the IC50 in assay [1] and in assay [2] were 17.1 µM and 8.37 µM, respectively.

With `Nc1ccc(C2=NNC(=O)Cc3cc4c(cc32)OCCO4)cc1`, the results for the IC50 in assay [1] and in assay [2] were 2.9 µM and 9 µM, respectively.

Consider `Nc1ccc(C2=NNC(=O)C(Cc3ccccc3)c3cc4c(cc32)OCO4)cc1` (stereo not drawn), for which the half-inhibitory concentration (IC50) in assay [2] is greater than 100 µM.

As to `NS(=O)(=O)c1cccc2c1c([N+](=O)[O-])cc1nc(O)c(O)nc12` [NBQX], the midpoint of inhibition in the assay on Neuron, the IC50, lay at 11.9 µM.

`CNC(=O)N1N=C(c2ccc(N)cc2)c2cc3c(cc2CC1=O)OCCO3`: the half-maximal inhibitory concentration (IC50) in assay [1] came to 5.4 µM; in assay [2], 7.78 µM.

As for `CNC(=O)N1N=C(c2ccc(N)cc2)c2cc3c(cc2C(C)C1=O)OCO3` (stereo not drawn), the values for the IC50 in assay [1] and in assay [2] were 15.8 µM and 4.01 µM, respectively.

Regarding `COc1cc(C2=NNC(=O)Cc3cc4c(cc32)OCCO4)ccc1N`, the figures for the concentration for half-maximal inhibition (IC50) in assay [1] and in assay [2] were 12 µM and 81.1 µM, respectively.

(Values after ChEMBL document CHEMBL1144659, “Structure-activity study of 2,3-benzodiazepin-4-ones noncompetitive AMPAR antagonists: identification of the 1-(4-amino-3-methylphenyl)-3,5-dihydro-7,8-ethylenedioxy-4H-2,3-benzodiazepin-4-one as neuroprotective agent” (Bioorg Med Chem, 2008).)
